WNV NS2B-NS3 inh = WNV NS2B-NS3 proteinase inhibition; WNV NS2B-NS3 protease, fluorogenic substrate Ex360/Em465; active compounds read low; 65,000 tested, 0.18% active; P06935; z-score (no concentration beside the values); in the data active means z-score below about -3
Target sequence (P06935 1371-1501 limits assumed): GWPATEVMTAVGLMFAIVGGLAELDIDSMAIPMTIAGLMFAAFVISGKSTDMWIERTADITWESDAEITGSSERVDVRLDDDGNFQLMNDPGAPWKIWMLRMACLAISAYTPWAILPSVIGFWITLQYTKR
Target sequence (P06935 1502-1679 limits assumed): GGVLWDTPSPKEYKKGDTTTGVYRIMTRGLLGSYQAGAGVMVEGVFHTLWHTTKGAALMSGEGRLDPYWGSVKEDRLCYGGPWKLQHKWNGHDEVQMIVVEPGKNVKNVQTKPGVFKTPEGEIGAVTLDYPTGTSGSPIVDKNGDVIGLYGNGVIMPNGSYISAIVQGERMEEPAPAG
tolC growth inh = blocks growth of E. coli BW25113 tolC mutant. OD615. growth inhibition, % at 10 µM (by protocol). 65,000 tested, 2.2% active. AID 573;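 active means growth inhibition at or above a cutoff equal to the mean over every tested compound plus 3 SD, cut at about 60% in these data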;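 further: growth measured after 20 h incubation at 37 °C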
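test system = E. coli BW25113 ΔtolC::kan bacteria | medium = LB with kanamycin 50 µg/mL | signal = OD at 615 nm | schedule = 37 °C, 20 h exposure | evaluation = % inhibition of E. coli growth | compound dosing = one dose of 10 µM final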
BAP1 block = blocks human BAP1 ubiquitin-AMC hydrolysis. Q92560. recombinant BAP1, Ub-AMC hydrolysis fluorescence kinetic; active compounds read low. calls only at 20 µM. 72,000 tested, 0.48% active;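 active means activity remaining at or below 50% of control, provided the compound also passes the data quality filters; inactive means the rest, including low values that fail the filters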;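 further: 100% = DMSO wells rate and 0% = substrate alone blank rate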
TNAP act mid DEA = activators of human TNAP at intermediate phosphate acceptor; activation factor at 20 µM; 64,000 tested, under 10 active; purified TNAP, CDP-star luminescence, 100 mM DEA, 30 min; active compounds read high; scale: 0 levamisole-inhibited, 1 vehicle-only enzyme;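 active means activation factor of at least 2 at 20 µM, relative to controls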
E coli WT exp = blocks growth of wild type E. coli BW25113; OD600 absorbance; growth inhibition, % at 100 µM; 98,000 tested, 0.15% active;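 active means growth inhibition above about 50% at one test dose, limit read from the data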;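 further: growth measured after 20 h incubation at 37 °C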
* hit, by the source's call; i = inactive; nt = not tested or not shown; + = active, no number. This is one part of a sample in which hits are shown more often than they occur.

SMILES	WNV NS2B-NS3 inh	tolC growth inh	BAP1 block	TNAP act mid DEA	E coli WT exp
CCOC(=O)c1[nH]c2ccc(F)cc2c1NC(=O)CN1CCN(C/C=C/c2ccccc2)CC1	0.28	98*	i	0.9	0
COc1cccc(Cn2c(Oc3cccc(C)c3)nc3c2c(=O)n(C)c(=O)n3C)c1	-1.1	84*	i	0.9	-25
CCOC(=O)N1CCN(C2=CC(=O)OC23CCCCC3)CC1	-5.2*	-16	i	0.9	10
CCOC(=O)c1cc(CC)sc1NC(=O)CCC(=O)O	0.04	7	i	0.9	-1
Oc1c(C(c2ccccc2)N2CCc3ccccc3C2)sc2ncnn12 (configuration not stated)	1.2	-2	i	0.8	4
COc1ccc(NS(=O)(=O)c2c(C)cc(C)cc2C)cc1	nt	nt	nt	nt	-8
CCCn1c(CN(C)Cc2ccccc2)nc2c1c(=O)n(C)c(=O)n2C	nt	-3	nt	nt	nt
Cc1nc2ncnn2c(N2CCN(C(c3ccccc3)c3ccccc3)CC2)c1C	1.3	62*	i	0.9	6
O=c1c2ccccc2n(Cc2ccc(F)cc2)c(=O)n1C1CCCC1	0.31	76*	i	0.9	-11
CC(=O)c1ccc(S(=O)(=O)N(Cc2cc3cc4c(cc3[nH]c2=O)OCCO4)CC2CCCO2)cc1 (configuration not stated)	1.6	7	i	0.9	-4
COCc1cc(C)nc2sc(C(=O)OC)c(N)c12	0.58	6	i	1	2
CCCCCCCCCCCCCCCCOCC(COCC(F)(F)F)OP(=O)(O)OCO (configuration not stated)	nt	nt	+	nt	nt
COc1ccccc1C1SCCN1S(=O)(=O)c1cccc(C(F)(F)F)c1 (configuration not stated)	1.9	63*	i	0.9	-18
CCN(CC)c1ccc(C(=O)Nc2cccc(F)c2)cc1	-1.2	62*	i	0.9	-4
COC(=O)c1c(C)oc2ccc(OC(=O)c3cccs3)cc12	1.8	84*	i	0.9	-15
CCOC(=O)CSc1nc(-c2cccs2)nc2c1c(=O)n(C)c(=O)n2C	-0.59	2	i	0.9	nt
Cc1ccc(S(=O)(=O)/C(C#N)=C/c2c(N3CC(C)OC(C)C3)nc3c(C)cccn3c2=O)cc1 (configuration not stated)	nt	nt	nt	nt	-11
CCn1cc(C(=O)NC2CCCCC2C)c(=O)c2ccc(C)nc21 (configuration not stated)	0.12	100*	i	0.9	92*
O=C1C2=C(Nc3ccccc3SC2c2ccco2)c2ccccc21 (configuration not stated)	0.18	100*	i	0.8	20
COc1ccc(CSC(=N)N)cc1[N+](=O)[O-]	nt	nt	nt	nt	6
CCN1/C(=C/c2ccc3cccc(C)c3[n+]2CC)Sc2ccccc21	nt	nt	nt	nt	72*
COc1ccc(C2=Nn3c(nnc3-c3ccc(OC)cc3)SC2)cc1	-9.6*	27	i	0.9	-1
Cc1ccc(C)c(NC(=O)c2ccccc2O)c1	-0.93	80*	i	0.9	3
COc1ccc(OC)c(NS(=O)(=O)c2ccc(Cl)s2)c1	-0.19	-2	i	0.9	1
Cc1ccc(C=Nc2ccc3c(c2)Cc2cc([N+](=O)[O-])ccc2-3)cc1	nt	nt	i	nt	nt
SMILES	WNV NS2B-NS3 inh	tolC growth inh	BAP1 block	TNAP act mid DEA	E coli WT exp
CCCC1=C(C(=O)OCC)C(c2cc(Cl)cc(OC)c2OCC(=O)OCC)NC(=O)N1 (configuration not stated)	-0.02	83*	i	0.9	6
O=C(CSc1nc2ccccc2o1)Nc1ccccc1N1CCCCCC1	0.91	73*	i	0.9	-5
COc1ccccc1C(=O)OCc1c(F)cccc1Cl	nt	nt	nt	nt	3
CCN(C(=O)c1cc2cc3ccc(C)cc3nc2o1)c1ccc(OC)cc1	-0.43	72*	i	0.9	-15
N#Cc1c(NC(NC(=O)c2ccco2)C(=O)c2ccccc2)sc2c1CCCC2 (configuration not stated)	0.59	65*	i	0.9	-3
COC(=O)C1=C(N)Oc2cc(C)n(Cc3ccco3)c(=O)c2C1c1cccc(Cl)c1 (configuration not stated)	-0.25	68*	nt	0.9	-17
CCOC(=O)c1cnn2c(C)cc(-c3ccc(OCCC(C)C)cc3)nc12	nt	nt	i	nt	nt
Cc1ccc(-c2noc(CSc3nnnn3C3CCCCC3)n2)cc1	-0.42	73*	i	1	2
CCOCCn1c(=O)c2c(nc3n2CCN3c2ccc(CC)cc2)n(C)c1=O	-0.13	-3	i	0.9	nt
O=C(O)c1cc(Cl)c2ccccc2c1O	0.26	66*	i	0.9	13
O=C(c1cc2nc(-c3ccco3)cc(C(F)(F)F)n2n1)N1CCN(c2ccc(F)cc2)CC1	0.92	65*	i	1	-10
CCn1c2ccccc2c2cc(C3C(C#N)=C(N)Oc4n[nH]c(COC)c43)ccc21 (configuration not stated)	0.76	71*	i	1	0
CCOC(=O)C1=C(C)S/C(=C\N(C)C)C1=O	-0.55	-3	i	0.9	2
Cc1nc2sc(C(=O)Nc3ccccc3)c(N)c2c(C)c1[N+](=O)[O-]	nt	nt	i	nt	nt
CN(c1cccc(NC(=O)Nc2cccc(Cl)c2)c1)S(C)(=O)=O	-0.88	61*	i	1.1	29
Oc1c(C(c2cccs2)N2CCN(c3cccc(Cl)c3)CC2)sc2ncnn12 (configuration not stated)	-0.53	100*	i	0.9	3
COc1ccc(N2CCN(Cc3cc(=O)oc4c3ccc3ccccc34)CC2)cc1	-0.32	-5	+	0.9	nt
N#Cc1ccc2ccn(CC(=O)NCc3ccco3)c2c1	nt	nt	nt	nt	-7
CCCCc1c(C)nn(-c2nnc3c4ccccc4n(CC)c3n2)c1C	-0.63	75*	i	1.1	0
CCOC(=O)N1CCN(CC(=O)Nc2c(C(=O)OC)[nH]c3ccc(Cl)cc23)CC1	0.09	86*	i	0.9	0
Cc1cccc(N2C(N)=C(C#N)C(C#N)(C#N)C2c2ccccc2)c1 (configuration not stated)	1.1	100*	i	0.8	8
c1ccc(-n2nnnc2Oc2cccc3cccnc23)cc1	0.13	91*	i	0.8	1
Nc1ccccc1-c1n[nH]c(=S)[nH]c1=O	nt	nt	i	nt	nt
NC(=O)Cc1c[nH]c2cccc(O)c12	0.68	-11	i	0.9	nt
CNC(=O)c1nnc(Cc2ccc(F)cc2)o1	-3.1*	-10	i	1	5
Cc1ccccc1OCC(=O)N(Cc1nc(-c2ccccc2)no1)C(C)C	-0.12	36	i	0.9	-11
Cc1ccc(NCc2nnc(SCc3ccc(C#N)cc3)n2Cc2ccco2)c(C)c1	-0.34	61*	i	0.9	-18
CCCOc1ccccc1C1NC(=O)NC(C)=C1C(=O)OCCCBr (configuration not stated)	nt	nt	i	nt	nt
